b-catenin transl: modulators of beta-catenin nuclear translocation, primary screen, imaging, HeLa cells, immunofluorescence, high-content | nuclear translocation activity, % at 5 µM | 190,000 tested, 0.3% active | AID 1665, 2009;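 active = nuclear translocation activity above 50% at 5 µM, with a well cell count of 50 or more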;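 also: per-cell ratio of nuclear to cytoplasmic median beta-catenin stain intensity; plate controls were DMSO negative control for no effect and GSK-3 inhibitor IX positive control for full effect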
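Test system: HeLa cells, endogenous beta-catenin; Compound: single 5 µM dose plus 0.02–20 µM confirmation series; Times: compound exposure 24 h at 37°C; Signal: fluorescence imaging of beta-catenin antibody stain plus DAPI; Read-out: % activation, nuclear-to-cytoplasmic median beta-catenin signal ratio per cell.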
KLF5 inhibitor: KLF5 expression inhibitors, primary screen, DLD-1 cells, luminescence | inhibition, % at 5 µM | 290,000 tested, 0.23% active | DLD-1 KLF5 promoter-luciferase reporter | AID 1700, 2009;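 active = inhibition above a per-plate limit of that plate's mean compound inhibition plus 3 SD, cut at about 60% in these data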;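 also: 0% = DMSO wells and 100% = LY294002 at 200 µM; higher means less KLF5 promoter-driven luciferase light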
BaF3 tox: parental Ba/F3 cell viability inhibition, counter-screen for JAK2V617F inhibitor project, murine pro-B, CellTiter-Glo luminescence; CellTiter-Glo ATP luminescence; inhibition, % at 5.6 µM; 220,000 tested, 1.1% active; AID 1486, 2009;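 active = inhibition above a per-campaign cutoff, the mean inhibition of all tested compounds plus 3 SD, cut at about 27% in these data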;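 also: 0% = DMSO wells and 100% = JAK Inhibitor I control wells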
IEC-6 tox: cytotoxicity in IEC-6 intestinal epithelial cells, primary screen, cytotoxicity control for KLF5 inhibitor project, cell-based, luminescence | IEC-6 cytotoxicity, luminescence viability | inhibition, % at 5 µM | 290,000 tested, 0.78% active | AID 1825, 2009;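 also: 0% = plate median of test compound wells and 100% = cytotoxic reference compound wells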
MT stabilize HCS: microtubule stabilizers in HeLa cells, primary screen, imaging, high-content imaging. HeLa tubulin immunostaining HCS, 24 h; share of cells brighter than vehicle mean+2SD. % tubulin-high responders, % at 10 µM. 200,000 tested, 0.83% active;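 active = plate Z-score above 3 for both tubulin-high and condensed-nucleus cell shares, with cell loss under 80%, at 10 µM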;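 also: anti alpha tubulin signal scored within the nucleus-defined area of each cell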
Ba/F3 V617F tox: reduced viability of JAK2V617F-dependent Ba/F3 cells, primary screen, JAK2V617F inhibitor project, cell-based, Ba/F3 EpoR-JAK2V617F, luminescence; ATP luminescence; AID 1446, 2008; 220,000 tested, 1.1% active; inhibition, % at 5.6 µM;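 active = inhibition above the campaign mean plus 3 SD over all tested compounds, cut at about 24% in these data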;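 also: cytokine-independent growth of Ba/F3 cells driven by EpoR plus mutant JAK2; 0% = DMSO-treated cells and 100% = JAK inhibitor I control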
IEC-6 tox confirm: cytotoxic compounds in IEC-6 epithelial cells, confirmation, cytotoxicity control, cell-based, luminescence; shares compounds with IEC-6 tox; IEC-6 rat intestinal epithelial viability; inhibition, % at 5 µM; 1,900 tested, 63% active; AID 1907, 2009;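 also: 0% = vehicle and 100% = reference cytotoxic drug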
An asterisk follows results filed as active; . = no result shown. Most compounds without a hit are left out; they make up all but 2.1% or so of the library. Rule as the data show it, unless noted: active = inhibition above about 22%; inactive = the rest.

SMILES	b-catenin transl	KLF5 inhibitor	BaF3 tox	IEC-6 tox	MT stabilize HCS	Ba/F3 V617F tox	IEC-6 tox confirm
C/C(=N\NC(=O)c1ccc(C)cc1)c1c(C)[nH]n(-c2ccccc2)c1=O	.	-28	.	44*	.	.	25*
CCOC(=O)c1cnn(-c2ccccc2)c1NC(=O)CSc1nnc(-c2cccs2)n1CC	.	-18	4	24*	1	-1	-8
COc1ccc(S(=O)(=O)N2CCCCC2)cc1NCC(=O)Nc1ccc(C)cc1	0	-10	9	32*	.	3	18
CC(/C=N/NC(=O)c1cccc(F)c1)=C\c1ccccc1	.	-48	.	28*	.	.	6
CCC(CO)Nc1nc2ccc(Cl)cc2c2ccccc12 (centres undefined)	1	8	-1	6	.	2	.
Cc1cc(C)c(NC(=O)COC(=O)c2cc([N+](=O)[O-])ccc2N2CCOCC2)c(C)c1	.	-10	.	4	.	.	.
CCN(c1ccccc1)S(=O)(=O)c1ccc(Cl)c(NC(=O)COC(=O)c2cc(O)c3ccccc3c2O)c1	-1	8	-3	32*	.	-3	7
NS(=O)(=O)c1ccc(CNC(=O)c2cc(=O)c3cc(Cl)ccc3o2)cc1	.	-38	.	101*	.	.	-14
CCOc1ccc(Nc2c3ccccc3nc3ccccc23)cc1	0	40	68*	72*	.	76*	44*
Cc1oncc1C(=O)Nc1ccc(C(F)(F)F)cc1	-3	-23	16	26*	2	5	4
Fc1ccc(F)c(C2=NNC(=Nc3ccccc3F)SC2)c1	-2	-27	1	-1	4	-4	.
Cc1ccc(C(=O)C(C)OC(=O)Cn2[nH]c(=O)c3ccccc3c2=O)cc1C (centres undefined)	.	-21	.	-1	.	.	.
COc1ccccc1N1CCN(C(=O)c2ccc3[nH]c(C)c(C)c3c2)CC1	.	58	.	73*	.	.	57*
COc1cc(C(=O)COC(=O)c2cnc(C)cn2)ccc1OC(F)F	.	-11	.	2	.	.	.
Cc1cc(C)n2ncc(S(=O)(=O)c3ccccc3)c2n1	0	-6	9	0	10	3	.
COc1ccc(Nc2nnc(SCc3cn4c(C)cccc4n3)s2)cc1	10	-12	6	22*	19*	-1	2
COc1ccccc1CNC(=O)CN(C)S(=O)(=O)c1cccc2cccnc12	0	-22	3	1	.	0	.
CC(C)c1nnc(NC(=O)c2nc(S(=O)(=O)Cc3ccccc3)ncc2Cl)s1	.	18	.	42*	.	.	-1
CCC(C(=O)Nc1ccsc1C(=O)OC)c1ccccc1 (centres undefined)	1	-40	8	-2	3	2	.
O=C(Nc1ccc(N2CCN(C(=O)c3cccs3)CC2)cc1)c1ccc([N+](=O)[O-])o1	.	47	.	101*	.	.	96*
CC1=CC(C)(C)Nc2ccc(OS(=O)(=O)c3ccc(C)cc3)cc21	-3	-27	1	-4	1	-3	.
COc1ccc(NC(=O)/C(Cl)=C(/Cl)S(=O)(=O)Cc2ccccc2)cn1	-2	11	31*	31*	2	73*	47*
Clc1ccc(C2=Nn3c(nnc3-c3n[nH]c4c3CCC4)SC2)cc1	4	-10	50*	32*	32*	55*	50*
COc1cccc(-c2cc(=O)c3cc(NC(=O)c4ccc(N(C)C)cc4)ccc3[nH]2)c1	88*	35	97*	71*	4	91*	71*
COc1ccc(-n2cnc3cc(NC(=O)c4ccco4)ccc32)cc1	.	-27	3	2	1	-1	.
SMILES	b-catenin transl	KLF5 inhibitor	BaF3 tox	IEC-6 tox	MT stabilize HCS	Ba/F3 V617F tox	IEC-6 tox confirm
CC(=O)NCCNS(=O)(=O)c1ccc(C)c([N+](=O)[O-])c1	1	-13	5	1	2	-1	.
COCCNC(=S)N/N=C/c1ccc(OCc2ccc(C(=O)OC)cc2)cc1	-1	-11	4	-3	3	-3	.
COC(=O)C1=C(C)NC(C)=C(C(=O)OC)C1c1cc2cc(C)ccc2[nH]c1=O	-1	5	-2	1	4	-1	.
O=C1CCc2cc(S(=O)(=O)N3CCCC3C(=O)N3CCN(c4ccccc4)CC3)ccc2N1 (centres undefined)	-2	11	1	6	4	1	.
CCOC(=O)C(=CNc1ccc(Oc2cccnc2)nc1)C(=O)OCC	-3	-17	-4	3	.	3	.
CC(C)NCC(O)Cn1c2c(c3ccccc31)CCc1c-2cnn1-c1ccccc1 (centres undefined)	-3	22	79*	75*	50	88*	73*
CCCCN1/C(=C/c2ccc3ccccc3[n+]2CC)Sc2ccccc21	1	7	80*	42*	8	101*	14
Cc1cc2cc3c(cc2nc1SCC(=O)N1CCCC1)OCCO3	.	-4	.	30*	.	.	38*
Clc1ccc(-n2ncc3c(NCc4ccco4)ncnc32)cc1	-3	-95	1	8	6	2	.
O=C(O)C1CSC(c2ccccc2Cl)N1C(=O)c1ccc(Cl)cc1 (centres undefined)	0	5	4	-2	2	-1	.
CC(C)N1CCN(Cc2ccc(Sc3nncn3C)o2)CC1CCO (centres undefined)	0	4	-1	6	.	1	.
O=C(Nc1nnc(Cc2ccccc2)s1)C1CCN(C(=O)c2ccco2)CC1	.	-16	.	4	.	.	.
c1ccc(CNc2c3ccccc3nc3ccccc23)cc1	.	-4	.	26*	.	.	16
Cc1sc(-c2ccncc2)nc1OC(=O)c1ccc(F)cc1F	-3	-18	10	-3	4	4	.
Cc1ccc2nc(N/C(=N/S(=O)(=O)c3ccc(F)cc3F)c3ccccc3)sc2c1	0	-58	7	22*	3	2	6
CSc1cc(-c2ccc(Cl)cc2)n(Cc2ccccc2)c(=O)c1C#N	.	-30	1	2	1	-3	.
CCC(C)n1c(SCC(=O)NC(=O)c2cccn2C)nc2ccccc2c1=O (centres undefined)	0	21	3	33*	5	4	29*
Cc1ccc2[nH]c(C(=O)NCCN3CCCC3)cc2c1	.	-10	.	5	.	.	.
O=C(Nc1cccnc1)c1ccc([N+](=O)[O-])o1	.	-11	.	76*	.	.	2
Cc1ccc(-n2c(O)c(/C=C3/C(c4ccccc4)=Nc4ccccc43)c(=O)[nH]c2=O)cc1	0	28	61*	66*	18*	74*	60*
CCO[C@@H]1OC(C(=O)NCc2nc3ccccc3[nH]2)=C[C@H](C2CC2)[C@H]1CCCO	9	38	34*	42*	28*	2	6
CCOc1cccc(C2CC(=O)Nc3cc(OC)c(OC)cc32)c1 (centres undefined)	.	-34	.	3	.	.	.
CCOc1ccc(S(=O)(=O)n2cc(F)c(=O)[nH]c2=O)cc1[N+](=O)[O-]	.	-2	.	55*	.	.	12
O=C(c1ccc(CS(=O)Cc2ccc(Cl)cc2)o1)N1CCN(c2cccc(Cl)c2)CC1 (centres undefined)	.	-9	.	-3	.	.	.
COc1ccc(-n2ncc(N(C)n3cccc3)c(Cl)c2=O)cc1	0	-158	2	-2	2	1	.
CCCCc1ccc(NC(=O)Nc2cnccn2)cc1	.	-24	.	45*	.	.	23*
COc1ccc(/C=N/Nc2snc(SC)c2C#N)cc1OC	2	-21	3	41*	3	0	31*
C=CCSc1nsc(NC(=O)Nc2ccc(F)cc2)n1	.	-13	.	32*	.	.	48*

Source: PubChem (several laboratories)
